One molecule from ChEMBL document CHEMBL5678805, “Intermittent administration of MEK inhibitor GDC-0973 plus PI3K inhibitor GDC-0941 triggers robust apoptosis and tumor growth inhibition” (Cancer Res, 2012) can be followed below.

Molecules are shown by their SMILES.

By IC50 is commonly meant the concentration that inhibits the measured activity by half. The low end stands for greater potency, the high end for weaker potency.

For assay [1], the system named is A2058. In words: Antitumor activity against human A2058 cells harboring BRAF V600E/PTEN L112Q/V175/TP53 V274F mutant xenografted in mouse assessed as tumor growth inhibition at 10 mg/kg, po. The conditions noted are these: read-out: TGI. Type of assay: functional. The procedure, abridged: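 Mice carrying human tumor xenografts dosed orally once daily for 21 consecutive days. Tumor volume measured by calipers as (L×W×W)/2. %TGI = 100×[1 − AUC(treatment/day)/AUC(vehicle/day)], using the area under the fitted growth curve relative to vehicle.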
Background: Xenograft models place foreign cells or tissue in a host animal.

For assay [2], the system named is NCI-H2122. In words: Antitumor activity against human NCI-H2122 cells xenografted in mouse assessed as tumor growth inhibition at 20 mg/kg, po administered once a day for 21 days in presence of 4-(2-(1H-indazol-4-yl)-6-((4-(methylsulfonyl)piperazin-1-yl)methyl)thieno[3,2-d]pyrimidin-4-yl)morpholine. Type of assay: functional. Conditions: NCI-H2122, 504 h, time 21 day, read-out: TGI. The procedure, abridged: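 Mice bearing NCI-H2122 xenografts were given MEK inhibitor, PI3K inhibitor, or both, orally once daily for 21 consecutive days at the doses labeled. Caliper tumor volumes were calculated as (L×W×W)/2. %TGI was derived from the AUC of the fitted growth curve per day relative to vehicle.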

Assay [3] concerns the target Phosphatidylinositol 4,5-bisphosphate 3-kinase catalytic subunit gamma isoform (Homo sapiens, UniProt P48736). The experiment in a line: Inhibition of PI3Kgamma (unknown origin).
The subject of assay [4] is Calu-6. In words: Antitumor activity against human Calu-6 cells harboring KRAS Q61K and TP53 R196 mutant xenografted in mouse assessed as tumor growth inhibition at 2.5 mg/kg, po. Type of assay: functional. Conditions: read-out: TGI. The gist of the method:
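Single-agent dose ranging in human tumor xenograft mice at 2.5, 5 or 10 mg/kg oral. Tumor volume was measured by caliper as (L×W×W)/2. %TGI = 100×[1 − AUC(treatment/d)/AUC(vehicle/d)] from the fitted growth curve per dose group, relative to vehicle.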

The nature of assay [5]: Antitumor activity against human MOLM16 cells harboring FLT3 T227M mutant xenografted in mouse assessed as tumor growth inhibition at 2.5 mg/kg, po. Type of assay: functional, MOLM-16. Conditions: read-out: TGI. The procedure, abridged: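 Human tumor xenografts in mice were dosed orally at the indicated mg/kg. Tumor volume was measured with calipers as (L×W×W)/2. %TGI = 100 × [1 − (AUC treatment/d)/(AUC vehicle/d)], using the area under the fitted tumor-growth curve per day for each dose group relative to vehicle.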

Assay [6] has as its target Phosphatidylinositol 4,5-bisphosphate 3-kinase catalytic subunit alpha isoform (Homo sapiens, UniProt P42336). The experiment in a line: Inhibition of PI3Kalpha (unknown origin).

Sequence of Phosphatidylinositol 4,5-bisphosphate 3-kinase catalytic subunit alpha isoform (P42336 whole entry, canonical isoform): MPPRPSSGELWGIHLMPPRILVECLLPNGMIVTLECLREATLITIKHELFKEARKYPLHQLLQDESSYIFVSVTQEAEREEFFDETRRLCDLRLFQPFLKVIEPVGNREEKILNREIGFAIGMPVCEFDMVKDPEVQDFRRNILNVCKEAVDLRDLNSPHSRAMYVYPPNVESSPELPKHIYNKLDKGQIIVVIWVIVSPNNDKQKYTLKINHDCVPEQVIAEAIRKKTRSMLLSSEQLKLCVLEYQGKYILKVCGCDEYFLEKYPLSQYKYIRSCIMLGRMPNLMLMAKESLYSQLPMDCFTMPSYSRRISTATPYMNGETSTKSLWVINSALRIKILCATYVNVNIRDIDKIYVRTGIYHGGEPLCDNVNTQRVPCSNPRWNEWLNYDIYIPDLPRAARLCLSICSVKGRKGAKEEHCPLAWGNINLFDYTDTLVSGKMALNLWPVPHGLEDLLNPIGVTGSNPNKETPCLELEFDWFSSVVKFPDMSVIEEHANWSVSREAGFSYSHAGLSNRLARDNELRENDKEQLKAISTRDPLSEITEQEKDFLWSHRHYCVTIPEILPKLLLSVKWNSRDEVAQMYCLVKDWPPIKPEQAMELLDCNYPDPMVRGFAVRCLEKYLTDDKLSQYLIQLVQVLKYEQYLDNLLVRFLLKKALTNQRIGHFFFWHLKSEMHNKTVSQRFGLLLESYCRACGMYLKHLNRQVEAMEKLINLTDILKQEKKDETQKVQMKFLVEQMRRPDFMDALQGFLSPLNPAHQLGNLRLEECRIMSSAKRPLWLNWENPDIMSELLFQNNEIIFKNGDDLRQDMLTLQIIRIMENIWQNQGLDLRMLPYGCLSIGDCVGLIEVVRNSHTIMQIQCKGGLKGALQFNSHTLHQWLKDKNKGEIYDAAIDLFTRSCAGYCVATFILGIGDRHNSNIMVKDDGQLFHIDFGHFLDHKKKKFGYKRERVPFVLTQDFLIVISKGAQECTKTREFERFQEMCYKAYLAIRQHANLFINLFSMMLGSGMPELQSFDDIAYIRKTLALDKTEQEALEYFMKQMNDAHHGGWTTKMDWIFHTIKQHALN
Sequence of Phosphatidylinositol 4,5-bisphosphate 3-kinase catalytic subunit gamma isoform (P48736 whole entry, canonical isoform): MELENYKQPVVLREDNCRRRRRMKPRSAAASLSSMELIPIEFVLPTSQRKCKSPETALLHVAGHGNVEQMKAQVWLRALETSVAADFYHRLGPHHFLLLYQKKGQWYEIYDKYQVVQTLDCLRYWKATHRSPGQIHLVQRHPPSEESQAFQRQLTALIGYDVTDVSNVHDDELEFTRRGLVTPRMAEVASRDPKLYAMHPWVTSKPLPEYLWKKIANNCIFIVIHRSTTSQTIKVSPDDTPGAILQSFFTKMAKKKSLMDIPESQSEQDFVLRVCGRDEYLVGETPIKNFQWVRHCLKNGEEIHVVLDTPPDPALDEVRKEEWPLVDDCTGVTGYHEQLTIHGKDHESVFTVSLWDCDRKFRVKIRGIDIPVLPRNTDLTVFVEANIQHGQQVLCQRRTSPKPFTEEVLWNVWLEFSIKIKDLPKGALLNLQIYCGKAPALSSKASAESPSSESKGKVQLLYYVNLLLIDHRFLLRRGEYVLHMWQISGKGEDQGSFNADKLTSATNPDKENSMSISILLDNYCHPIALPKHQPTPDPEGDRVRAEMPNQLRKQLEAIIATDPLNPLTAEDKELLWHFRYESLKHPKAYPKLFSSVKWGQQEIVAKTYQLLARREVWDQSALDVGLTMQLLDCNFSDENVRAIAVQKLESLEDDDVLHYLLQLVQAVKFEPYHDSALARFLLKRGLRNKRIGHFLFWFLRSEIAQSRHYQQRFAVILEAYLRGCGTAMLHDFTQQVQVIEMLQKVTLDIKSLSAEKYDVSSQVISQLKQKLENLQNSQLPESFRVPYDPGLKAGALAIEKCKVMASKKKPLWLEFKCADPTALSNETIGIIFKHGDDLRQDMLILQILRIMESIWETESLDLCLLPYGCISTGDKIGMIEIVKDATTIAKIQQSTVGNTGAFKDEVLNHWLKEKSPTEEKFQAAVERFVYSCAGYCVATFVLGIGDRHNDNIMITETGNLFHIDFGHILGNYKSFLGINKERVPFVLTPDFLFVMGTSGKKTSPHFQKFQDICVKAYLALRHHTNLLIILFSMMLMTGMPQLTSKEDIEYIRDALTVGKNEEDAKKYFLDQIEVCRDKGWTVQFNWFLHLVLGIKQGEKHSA

As to `O=C(c1ccc(F)c(F)c1Nc1ccc(I)cc1F)N1CC(O)([C@@H]2CCCCN2)C1` [COBIMETINIB], the inhibition in vivo at 10 mg/kg in assay [1] turned out to be 47.3%. The inhibition in vivo at 20 mg/kg in assay [2] came out at 87%. Moreover, the IC50 in assay [3] and in assay [6] was greater than 10 µM throughout. Also, the inhibition in vivo at 2.5 mg/kg in assay [4] was 27.5%; in assay [5], 7%.
